Results published in ChEMBL document CHEMBL1153955, “Indolylarylsulfones bearing natural and unnatural amino acids. Discovery of potent inhibitors of HIV-1 non-nucleoside wild type and resistant mutant strains reverse transcriptase and coxsackie B4 virus” (J Med Chem, 2009).

Assays:
[1] = tested on: Human immunodeficiency virus 1; assay: Antiviral activity against HIV1 with reverse transcriptase Y181I mutation in human CEM cells assessed as protection against virus-induced cytopathicity; assay type: functional, organism-based; settings: Human immunodeficiency virus 1, CCRF-CEM
How it was run: (§1)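 CEM cells (~3 × 10⁵ cells/mL) were infected with ~100 CCID₅₀ virus per mL and seeded with serial compound dilutions. After 4 days at 37 °C, syncytium (giant cell) formation was scored microscopically. EC₅₀ is the concentration giving 50% protection against virus cytopathicity.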

[2] = Cytotoxicity against MDCK cells by MTS assay; assay type: cell-based, Canis lupus familiaris; settings: dog
[3] = tested on: Felid alphaherpesvirus 1; assay: Antiviral activity against Feline herpesvirus in feline […] cells assessed as inhibition of virus-induced cytopathicity; assay type: functional, organism-based
[4] = tested on: Human immunodeficiency virus 1; assay: Antiviral activity against HIV1 with reverse transcriptase K103N mutation in human CEM cells assessed as protection against virus-induced cytopathicity; assay type: functional, organism-based; settings: Human immunodeficiency virus 1, CCRF-CEM; how it was run: as §1
[5] = target: Human immunodeficiency virus type 1 reverse transcriptase (Human immunodeficiency virus 1, UniProt Q72547, L100I); assay: Inhibition of HIV1 reverse transcriptase p66/p51 L100I mutant; settings: read-out: IC50
How it was run: (§2)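 Substrate was 0.5 µg poly(rA)/oligo(dT) 10:1 (0.3 µM 3′-OH ends) with 10 µM [³H]dTTP, at 37 °C. Acid-precipitable radioactivity was counted on GF/C filters after TCA washes.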

[6] = tested on: Punta Toro virus; assay: Antiviral activity against Punta Toro virus in african green monkey Vero cells assessed as protection against virus-induced cytopathicity; assay type: functional, organism-based
How it was run: (§3)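 Confluent cell monolayers inoculated with 100 CCID₅₀ virus. After 1-2 h adsorption, residual virus removed and cultures incubated with varying compound concentrations. Cytopathicity scored once it reached completion in untreated infected controls. EC₅₀ = dose reducing virus-induced cytopathogenicity by 50%.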

[7] = tested on: Vesicular stomatitis virus; assay: Antiviral activity against VSV in human HeLa cells assessed as protection against virus-induced cytopathicity; assay type: functional, organism-based
[8] = tested on: Respiratory syncytial virus; assay: Antiviral activity against RSV Long in human HeLa cells assessed as protection against virus-induced cytopathicity; assay type: functional, organism-based; how it was run: as §3
[9] = tested on: Vesicular stomatitis virus; assay: Antiviral activity against VSV in human HEL cells assessed as protection against virus-induced cytopathicity; assay type: functional, organism-based
[10] = tested on: Human respirovirus 3; assay: Antiviral activity against Parainfluenza virus type 3 in african green monkey Vero cells assessed as protection against virus-induced cytopathicity; assay type: functional, organism-based; settings: Human respirovirus 3, Vero; how it was run: as §3
[11] = tested on: Influenza A virus H3N2; assay: Antiviral activity against influenza H3N2 virus in MDCK cells assessed as reduction of virus-induced cytopathicity by MTS method; assay type: functional, organism-based
[12] = tested on: Human immunodeficiency virus 2; assay: Antiviral activity against HIV2 ROD in human CEM cells assessed as protection against virus-induced cytopathicity after 4 days; assay type: functional, organism-based; settings: Human immunodeficiency virus 2, ROD, CCRF-CEM, 96 h
How it was run: (§4)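 CEM cells (~3 × 10⁵ cells/mL) infected with ~100 CCID₅₀ per mL of HIV-1 (IIIB) or HIV-2 (ROD), then seeded into wells containing compound dilutions. After 4 days at 37 °C, syncytium (giant cell) formation was examined microscopically. EC₅₀ = concentration protecting CEM cells from HIV cytopathicity by 50%.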

[13] = tested on: Influenza B virus; assay: Antiviral activity against influenza B virus in MDCK cells assessed as reduction of virus-induced cytopathicity by MTS method; assay type: functional, organism-based
[14] = tested on: Human alphaherpesvirus 2; assay: Antiviral activity against HSV2 G in human HEL cells assessed as protection against virus-induced cytopathicity; assay type: functional, organism-based; settings: Human alphaherpesvirus 2, strain G; how it was run: as §3
[15] = tested on: Influenza A virus; assay: Antiviral activity against influenza H1N1 virus in MDCK cells assessed as reduction of virus-induced cytopathicity by MTS method; assay type: functional, organism-based; settings: Influenza A virus, H1N1, MDCK
[16] = tested on: Sindbis virus; assay: Antiviral activity against Sindbis virus in african green monkey Vero cells assessed as protection against virus-induced cytopathicity; assay type: functional, organism-based; how it was run: as §3
[17] = tested on: Human alphaherpesvirus 1; assay: Antiviral activity against thymidine kinase deficient and acyclovir resistant HSV1 KOS in human HEL cells assessed as protection against virus-induced cytopathicity; assay type: functional, organism-based; settings: Human alphaherpesvirus 1, KOS
[18] = tested on: Feline coronavirus; assay: Antiviral activity against Feline coronavirus in feline […] cells assessed as inhibition of virus-induced cytopathicity; assay type: functional, organism-based; settings: Alphacoronavirus 1
[19] = tested on: Human immunodeficiency virus 1; assay: Antiviral activity against HIV1 3B in human CEM cells assessed as protection against virus-induced cytopathicity after 4 days; assay type: functional, organism-based; settings: Human immunodeficiency virus 1, 3B, CCRF-CEM, 96 h; how it was run: as §4
[20] = tested on: Human immunodeficiency virus 1; assay: Antiviral activity against HIV1 with reverse transcriptase Y188L mutation in human CEM cells assessed as protection against virus-induced cytopathicity; assay type: functional, organism-based; settings: Human immunodeficiency virus 1, CCRF-CEM; how it was run: as §1
[21] = Cytotoxicity against human HEL cells assessed as drug level causing microscopically detectable alteration of normal cell morphology after 3 days; assay type: cell-based
[22] = tested on: Influenza A virus H3N2; assay: Antiviral activity against influenza H3N2 virus in MDCK cells assessed as reduction of virus-induced cytopathicity by visual cytopathic effect scoring method; assay type: functional, organism-based
[23] = Cytotoxicity against MDCK cells assessed as drug level causing microscopically detectable alteration of normal cell morphology; assay type: cell-based, Canis lupus familiaris; settings: dog
[24] = tested on: Coxsackievirus B4; assay: Antiviral activity against Coxsackievirus B4 in african green monkey Vero cells assessed as protection against virus-induced cytopathicity; assay type: functional, organism-based; settings: Enterovirus B; how it was run: as §3
[25] = tested on: Influenza A virus; assay: Antiviral activity against influenza H1N1 virus in MDCK cells assessed as reduction of virus-induced cytopathicity by visual cytopathic effect scoring method; assay type: functional, organism-based
[26] = target: Human immunodeficiency virus type 1 reverse transcriptase (Human immunodeficiency virus 1, UniProt Q72547, Y181I); assay: Inhibition of HIV1 reverse transcriptase p66/p51 Y181I mutant; settings: read-out: IC50; how it was run: as §2
[27] = tested on: Coxsackievirus B4; assay: Antiviral activity against Coxsackievirus B4 in human HeLa cells assessed as protection against virus-induced cytopathicity; assay type: functional, organism-based; settings: Enterovirus B; how it was run: as §3
[28] = Cytotoxicity against feline CRFK cells by MTS assay; assay type: cell-based, Felis catus; settings: cat
[29] = tested on: Human immunodeficiency virus 1; assay: Antiviral activity against HIV1 with reverse transcriptase L100I mutation in human CEM cells assessed as protection against virus-induced cytopathicity; assay type: functional, organism-based; settings: Human immunodeficiency virus 1, CCRF-CEM; how it was run: as §1
[30] = Antiproliferative activity against human Molt4/C8 cells after 3 days; assay type: cell-based; settings: MOLT-4, 72 h
How it was run: (§5)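 Cells seeded at 5 × 10⁴ to 7.5 × 10⁴ cells/200 µL with or without serial compound dilutions; incubated at 37 °C for 2 days (L1210) or 3 days (Molt4/C8, CEM). Cell numbers counted with a Coulter counter. CC₅₀ = concentration reducing proliferation by 50% versus untreated controls, read from plots of cell number (% of control) against concentration. Means of at least two independent experiments.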

[31] = Cytotoxicity against human HeLa cells assessed as drug level causing microscopically detectable alteration of normal cell morphology after 3 days; assay type: cell-based
How it was run: (§6)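 Serial compound dilutions added to confluent HeLa or Vero monolayers. MCC = minimum concentration causing microscopically detectable alteration of cell morphology after 3 days of incubation.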

[32] = tested on: Human alphaherpesvirus 1; assay: Antiviral activity against HSV1 KOS in human HEL cells assessed as protection against virus-induced cytopathicity; assay type: functional, organism-based; settings: Human alphaherpesvirus 1, KOS
[33] = tested on: Human immunodeficiency virus 1; assay: Antiviral activity against HIV1 with reverse transcriptase Y181C mutation in human CEM cells assessed as protection against virus-induced cytopathicity; assay type: functional, organism-based; settings: Human immunodeficiency virus 1, CCRF-CEM; how it was run: as §1
[34] = Cytotoxicity against african green monkey Vero cells assessed as drug level causing microscopically detectable alteration of normal cell morphology after 3 days; assay type: cell-based; settings: chlorocebus sabaeus; how it was run: as §6
[35] = tested on: Mammalian orthoreovirus 1; assay: Antiviral activity against Reovirus 1 in african green monkey Vero cells assessed as protection against virus-induced cytopathicity; assay type: functional, organism-based; settings: Mammalian orthoreovirus 1, Vero; how it was run: as §3
[36] = target: Human immunodeficiency virus type 1 reverse transcriptase (Human immunodeficiency virus 1, UniProt Q72547); assay: Inhibition of HIV1 reverse transcriptase p66/p51; settings: read-out: IC50
[37] = tested on: Influenza B virus; assay: Antiviral activity against influenza B virus in MDCK cells assessed as reduction of virus-induced cytopathicity by visual cytopathic effect scoring method; assay type: functional, organism-based
[38] = tested on: L1210; assay: Antiproliferative activity against mouse L1210 cells after 2 days; assay type: cell-based; settings: L1210, 48 h; how it was run: as §5
[39] = tested on: Vaccinia virus; assay: Antiviral activity against Vaccinia virus Lederle in human HEL cells assessed as protection against virus-induced cytopathicity; assay type: functional, organism-based; settings: Orthopoxvirus vaccinia
[40] = target: Human immunodeficiency virus type 1 reverse transcriptase (Human immunodeficiency virus 1, UniProt Q72547, K103N); assay: Inhibition of HIV1 reverse transcriptase p66/p51 K103N mutant; settings: read-out: IC50; how it was run: as §2
[41] = tested on: CCRF-CEM; assay: Antiproliferative activity against human CEM cells after 3 days; assay type: cell-based; settings: 72 h; how it was run: as §5

`Cc1cc(C)cc(S(=O)(=O)c2c(C(=O)NC(C)C(N)=O)[nH]c3ccc(Cl)cc23)c1` (stereo unspecified) showed an IC50 [1] of over 1 µM, a CC50 [2] of 16 µM and an EC50 [3] of over 20 µM. It also gave an IC50 [4] of 0.014 µM, an IC50 [5] of 0.112 µM and an EC50 [6] of over 20 µM. The EC50 [7] was over 100 µM, the EC50 [8] was over 100 µM and the EC50 [9] was over 100 µM. For the same compound, the EC50 [10] was over 20 µM, the EC50 [11] was over 4 µM and the EC50 [12] was over 10 µM. The EC50 [13] was over 4 µM, the EC50 [14] was over 100 µM and the EC50 [15] was over 4 µM. It also gave an EC50 [16] of over 20 µM, an EC50 [17] of over 100 µM and an EC50 [18] of over 20 µM. For the same compound, the EC50 [19] was 0.0016 µM, the IC50 [20] was 0.66 µM and the MCC at 72 h [21] was over 100 µM. It also gave an EC50 [22] of over 4 µM, an MCC [23] of 20 µM and an EC50 [24] of over 20 µM. It also gave an EC50 [25] of over 4 µM, an IC50 [26] of 2.49 µM and an EC50 [27] of 6 µM. For the same compound, the CC50 [28] was 39.3 µM, the IC50 [29] was 0.009 µM and the IC50 [30] was 3.8 µM. For the same compound, the MCC at 72 h [31] was 100 µM, the EC50 [32] was over 100 µM and the IC50 [33] was 0.096 µM. It also gave an MCC at 72 h [34] of 100 µM, an EC50 [35] of over 20 µM and an IC50 [36] of 0.02 µM. For the same compound, the EC50 [37] was over 4 µM, the IC50 [38] was 12 µM and the EC50 [39] was over 100 µM. The IC50 [40] was 0.19 µM and the IC50 [41] was 11 µM.
